Experimental data taken from PMC12679602 (RSC Advances, 2025).
Values joined by “and” are separate entries in the source; they are usually repeats but may differ in a detail not shown here. Equal entries are not always repeated.

Columns and labels:
Bacillus cereus TISTR035 = experiment: Disc diffusion, B. cereus; assay type: cell-based; settings: for Inhibition zone ± SD, B. cereus: 1 mg per disc, 6 mm disc, 37 °C, 18–24 h
In short: (§1)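 Test compounds were dissolved in DMSO, and 1 mg was loaded onto sterile 6 mm paper discs. Nutrient agar plates were inoculated with bacterial suspension adjusted to 0.5 McFarland. Each plate held four zones: DMSO negative control, ciprofloxacin positive control (5 µg per disc), the free bile acid and its salts. Plates were incubated at 37 °C for 18–24 h. Inhibition zones were read in mm, in triplicate.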

[1] = system: Staphylococcus aureus TISTR746; experiment: Disc diffusion, S. aureus; assay type: cell-based; settings: for Inhibition zone ± SD, S. aureus: 1 mg per disc, 6 mm disc, 37 °C, 18–24 h
In short: as §1

[2] = system: Staphylococcus epidermidis TISTR2172; experiment: Disc diffusion, S. epidermidis; assay type: cell-based; settings: for Inhibition zone ± SD, S. epidermidis: 1 mg per disc, 6 mm disc, 37 °C, 18–24 h
In short: as §1

[3] = system: Candida albicans TISTR5554; experiment: Disc diffusion, C. albicans; assay type: cell-based; settings: for Inhibition zone ± SD, C. albicans: 1 mg per disc, 6 mm disc, 37 °C, 18–24 h
In short: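 Disc diffusion against the yeast. Test compound was in DMSO at 1 mg per 6 mm sterile paper disc, on nutrient agar inoculated with suspension standardized to 0.5 McFarland. Each plate carried a DMSO negative control, amphotericin B positive control (10 µg per disc), the free bile acid and its salts. Incubation was 37 °C for 18–24 h. Zone of inhibition was measured in mm, in triplicate.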

[4] = system: Enterococcus faecalis TISTR927; experiment: Disc diffusion, E. faecalis; assay type: cell-based; settings: for Inhibition zone ± SD, E. faecalis: 1 mg per disc, 6 mm disc, 37 °C, 18–24 h
In short: as §1

[5] = system: Pseudomonas aeruginosa TISTR357; experiment: Disc diffusion, P. aeruginosa; assay type: cell-based; settings: for Inhibition zone ± SD, P. aeruginosa: 1 mg per disc, 6 mm disc, 37 °C, 18–24 h
In short: as §1

S. typhi = experiment: Disc diffusion, S. typhi; assay type: cell-based, Salmonella enterica serovar Typhimurium TISTR1470; settings: for Inhibition zone ± SD, S. typhi: 1 mg per disc, 6 mm disc, 37 °C, 18–24 h
In short: as §1

[6] = system: Escherichia coli TISTR117; experiment: Disc diffusion, E. coli; assay type: cell-based; settings: for Inhibition zone ± SD, E. coli: 1 mg per disc, 6 mm disc, 37 °C, 18–24 h
In short: as §1

S. flexneri ATCC 9199 = experiment: Disc diffusion, S. flexneri; assay type: cell-based, Shigella flexneri; settings: for Inhibition zone ± SD, S. flexneri: 1 mg per disc, 6 mm disc, 37 °C, 18–24 h
In short: as §1

in vitro = settings: human
[7] = system: B. cereus, S. aureus, S. epidermidis, E. faecalis, and E. coli; experiment: Disc diffusion, range over strains as summarised in text; assay type: cell-based; settings: for inhibition zones, range over strains: B. cereus, S. aureus, S. epidermidis, E. faecalis, E. coli, 1 mg per disc
In short: as §1

[8] = Staphylococcus epidermidis, TISTR2172, read-out: Inhibition zone ± SD, S. epidermidis
[9] = Enterococcus faecalis, TISTR927, read-out: Inhibition zone ± SD, E. faecalis
[10] = Bacillus cereus, TISTR035, read-out: Inhibition zone ± SD, B. cereus
[11] = Staphylococcus aureus, TISTR746, read-out: Inhibition zone ± SD, S. aureus
[12] = Escherichia coli, TISTR117, read-out: Inhibition zone ± SD, E. coli

Structure (SMILES)	Inhibition zone ± SD, B. cereus (Bacillus cereus TISTR035)	Inhibition zone ± SD, S. aureus [1]	Inhibition zone ± SD, S. epidermidis [2]	Inhibition zone ± SD, C. albicans [3]	Inhibition zone ± SD, E. faecalis [4]	Inhibition zone ± SD, P. aeruginosa [5]	Inhibition zone ± SD, S. typhi (S. typhi)	Inhibition zone ± SD, E. coli [6]	Inhibition zone ± SD, S. flexneri (S. flexneri ATCC 9199)	further results
C[C@H](CCC(=O)[O-])[C@H]1CC[C@H]2[C@@H]3[C@H](O)C[C@@H]4C[C@H](O)CC[C@]4(C)[C@H]3CC[C@]12C.C[N+](C)(C)CCO [[CDCA][Z] (16)]	16.4 mm and 16.4 ± 0.7 mm	13.8 mm and 13.8 ± 1.3 mm	17.1 mm and 17.1 ± 0.5 mm	Inactive	12.2 mm and 12.2 ± 2.6 mm	Inactive	Inactive	10.4 mm and 10.4 ± 1.2 mm	Inactive	–
C[C@H](CCC(=O)O)[C@H]1CC[C@H]2[C@@H]3[C@@H](O)C[C@@H]4C[C@H](O)CC[C@]4(C)[C@H]3CC[C@]12C [UDCA (9), ursodeoxycholic acid]	8.7 ± 0.3 mm	7.8 ± 0.8 mm	9.6 ± 0.4 mm	Inactive	–	Inactive	Inactive	7.4 ± 0.4 mm	Inactive	–
C[C@H](CCC(=O)O)[C@H]1CC[C@H]2[C@@H]3CC[C@@H]4C[C@H](O)CC[C@]4(C)[C@H]3CC[C@]12C [LCA (1), lithocholic acid]	–	–	–	Inactive	–	Inactive	Inactive	–	Inactive	cytotoxicity (A549-hACE2 cells): did not show cytotoxicity; CC50 (in vitro): > 50 mg/L
C[C@H](CCC(=O)O)[C@H]1CC[C@H]2[C@@H]3CC[C@@H]4C[C@H](O)CC[C@]4(C)[C@H]3C[C@H](O)[C@]12C [DCA (5), deoxycholic acid]	14.4 ± 1.5 mm	11.7 ± 1.6 mm	13.5 ± 0.7 mm	Inactive	10.6 ± 0.4 mm	Inactive	Inactive	10.9 ± 1.6 mm	Inactive	inhibition zones, range over strains [7]: 10.6–14.4 mm; zone of inhibition at 1000 µg/disc [2, 8]: 13.5 mm; zone of inhibition at 1000 µg/disc [4, 9]: 10.6 mm
C[C@H](CCC(=O)O)[C@H]1CC[C@H]2[C@@H]3[C@H](O)C[C@@H]4C[C@H](O)CC[C@]4(C)[C@H]3CC[C@]12C [CDCA (13), chenodeoxycholic acid]	13.5 ± 0.4 mm	9.4 ± 0.8 mm	11.8 ± 0.4 mm	Inactive	8.4 ± 1.1 mm	Inactive	Inactive	7.6 ± 0.6 mm	Inactive	zone of inhibition at 1000 µg/disc (Bacillus cereus TISTR035; [10]): 13.5 mm; zone of inhibition at 1000 µg/disc [1, 11]: 9.4 mm; zone of inhibition at 1000 µg/disc [2, 8]: 11.8 mm; zone of inhibition at 1000 µg/disc [4, 9]: 8.4 mm; zone of inhibition at 1000 µg/disc [6, 12]: 7.6 mm
CCO [Ethanol, ethanol, reference compound]	–	–	–	–	–	–	–	–	–	CC50 (A549-hACE2 cells): >70% v/v
C[C@H](CCC(=O)[O-])[C@H]1CC[C@H]2[C@@H]3CC[C@@H]4C[C@H](O)CC[C@]4(C)[C@H]3C[C@H](O)[C@]12C.C[N+](C)(C)CCO [[DCA][Z] (8)]	18.1 ± 1.7 mm	15.4 ± 2.0 mm	19.1 mm and 19.1 ± 0.2 mm	Inactive	15.0 mm and 15.0 ± 1.3 mm	Inactive	Inactive	13.0 ± 1.9 mm	Inactive	inhibition zones, range over strains [7]: 13.0–19.1 mm; improvement in antibacterial activity compared to its bile acid DCA (5) ([7]; S. epidermidis and E. faecalis inhibition zones): 41.4–41.5%
CC(CCC(=O)[O-])C1CCC2C3C(O)CC4CC(O)CCC4(C)C3CCC12C.C[N+](C)(C)CCO (stereo not shown) [[UDCA][Z] (12)]	12.5 ± 0.5 mm	10.3 ± 1.7 mm	13.0 ± 0.5 mm	Inactive	–	Inactive	Inactive	10.1 ± 1.1 mm	Inactive	–
C[C@@H]1[C@H](O)[C@@H](C)/C=C/C=C/C=C/C=C/C=C/C=C/C=C/[C@H](O[C@@H]2O[C@H](C)[C@@H](O)[C@H](N)[C@@H]2O)C[C@@H]2O[C@](O)(C[C@@H](O)C[C@@H](O)[C@H](O)CC[C@@H](O)C[C@@H](O)CC(=O)O[C@H]1C)C[C@H](O)[C@H]2C(=O)O [amphotericin B, reference compound]	–	–	–	–	–	–	–	–	–	zone of inhibition at 10 µg/disc ([3]; Candida albicans, TISTR5554, read-out: Inhibition zone ± SD, C. albicans): 21.8 ± 1.3 mm
C[C@H](CCC(=O)[O-])[C@H]1CC[C@H]2[C@@H]3CC[C@@H]4C[C@H](O)CC[C@]4(C)[C@H]3CC[C@]12C.C[N+](C)(C)CCO [[LCA][Z] (4)]	7.8 mm and 7.8 ± 1.2 mm	–	–	Inactive	–	Inactive	Inactive	–	Inactive	CC50 (A549-hACE2 cells): >50 µg/mL; cytotoxicity (A549-hACE2 cells): did not exhibit cytotoxicity
O=C(O)c1cn(C2CC2)c2cc(N3CCNCC3)c(F)cc2c1=O [ciprofloxacin, reference compound]	–	–	–	–	–	–	–	–	–	zone of inhibition at 5 µg/disc (Bacillus cereus TISTR035; [10]): 33.2 ± 1.6 mm; zone of inhibition at 5 µg/disc [1, 11]: 31 ± 1.5 mm; zone of inhibition at 5 µg/disc [2, 8]: 36.4 ± 0.4 mm; zone of inhibition at 5 µg/disc [4, 9]: 24.1 ± 1 mm; zone of inhibition at 5 µg/disc ([5]; Pseudomonas aeruginosa, TISTR357, read-out: Inhibition zone ± SD, P. aeruginosa): 31.2 ± 1.1 mm; zone of inhibition at 5 µg/disc (S. typhi; Salmonella enterica, TYPHI, read-out: Inhibition zone ± SD, S. typhi): 39.3 ± 2.6 mm; zone of inhibition at 5 µg/disc [6, 12]: 38.5 ± 2.1 mm; zone of inhibition at 5 µg/disc (S. flexneri ATCC 9199; Shigella flexneri, ATCC9199, read-out: Inhibition zone ± SD, S. flexneri): 42.1 ± 0.7 mm
